# The source made the active and inactive calls.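 How the source made its calls: active means fitted OD600 growth curve drops 35% below untreated wells at up to twice the top tested dose; inconclusive means flat curve with 30 to 70% drop, or poor fit; inactive means the rest, including rising growth signal.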
# System: P. aeruginosa PAK growth with EDDHA, OD600, 28 h
# Assay: iron-limited growth inhibition, wild-type PAK – whole organism, PAK strain, OD600, EDDHA, dry powder, set 3, dose response (AID 624073)
# Conditions: not given
# In short: (§1)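 material = Pseudomonas aeruginosa PAK wild-type strain, whole bacterial cells | medium = Succinate-based M9 minimal medium adjusted to pH 7.0 | probe or stimulus = iron chelator EDDHA at 2 µM in the medium | times = compound exposure of 28 h at 30 °C, humidified | read-out = bacterial growth measured as OD600 absorbance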
row,Structure (SMILES),AC35
1,N#CC(c1ccc(Cl)cc1)c1ccc(Cl)cn1 (stereo unspecified),87.7 µM
2,N#CC(c1ccc(Cl)cc1)c1ncccc1Cl (stereo unspecified),77.8 µM
3,N#CC(c1ccc(Cl)cc1)c1cccc(Cl)n1 (stereo unspecified),40.9 µM
4,N#CC(c1ccc(Cl)cc1)c1cccc(C(F)(F)F)n1 (stereo unspecified),12.8 µM
5,CCCCC(c1ccc(Cl)cc1)c1nn[nH]n1 (stereo unspecified),> 100 µM (inactive)
6,N#CC(c1cccc(C(F)(F)F)n1)c1ccc(Cl)cc1F (stereo unspecified),13.7 µM
7,N#CC(c1ccc(F)cc1)c1cccc(C(F)(F)F)n1 (stereo unspecified),15.4 µM
8,N#CC(c1cccc(Cl)n1)c1ccc(Cl)cc1F (stereo unspecified),47.5 µM

# System: not listed separately
# Assay: as above
# Conditions: P. aeruginosa PAK growth with EDDHA, OD600, 28 h; at 100 µM (top of the series)
# In short: as §1
row,Structure (SMILES),"activity change, negative = inhibition"
1,COCCNC(C#N)c1ccc(Cl)cc1 (stereo unspecified),-2.37% (inactive)
2,CCCCC(C#N)c1ccc(F)cn1 (stereo unspecified),-13.8% (inactive)
3,COCCC(C#N)c1ccc(F)cc1 (stereo unspecified),1.49% (inactive)

# Source: PubChem BioAssay AID624073 (Broad Institute, 2012)
